Our source for the IC50, 5-LOX inhibition and COX-1 inhibition values is paper PMC3000598 (Phytochemistry letters, 2008).

Structures are written as SMILES.

What is called IC50 is the concentration that gives 50% inhibition.

Assay [1] has as its system 5-LOX catalyzed LTB4 formation. Put plainly: In vitro assay for leukotriene. In kind it is cell-based. As to conditions: Homo sapiens, Leukocyte, 10 min, read-out: IC50 5-LOX mediated LTB4 formation. An outline of the steps:
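Human venous-blood polymorphonuclear leukocytes isolated by sedimentation rate and lysis tolerance; viability checked by 0.4% trypan blue. Cells (4500 cells/mL) were incubated with the ethanol-dissolved test compound, CaCl2, A23187 and arachidonic acid for 10 min at 37 °C with shaking. The reaction was stopped with 10% HCO2H, and LTB4 was measured by competitive EIA.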

Another assay concerns 5-LOX. As to conditions: cellular as well as cell-free assays; ref Albert et al. (2002); cited from earlier work.
The next assay concerns COX-1. As to conditions: cellular as well as cell-free assays; ref Albert et al. (2002); cited from earlier work.

As for `CC(c1cc2ccccc2s1)N(O)C(N)=O` (stereo not drawn) [Zileuton], in assay [1], the IC50 is 5 µM.

Regarding `CC(C)=CCC[C@]1(C)[C@@H](CC=C(C)C)C[C@@]2(CC=C(C)C)C(=O)[C@]1(C(=O)C(C)C)C(=O)C(CC=C(C)C)=C2O` [hyperforin], the 5-LOX inhibition entry with 5-LOX was “dual COX-1/5-LOX inhibitor”. Besides, the COX-1 inhibition result in the assay with COX-1 was “dual COX-1/5-LOX inhibitor”.
